Laboratory results from ChEMBL document CHEMBL5614377, “Structure-based mapping of the histone-binding pocket of KDM4D using functionalized tetrazole and pyridine core compounds” (Eur J Med Chem, 2024).

How the values were obtained:
[1] = target: T1, Lysine-specific demethylase 4D (Homo sapiens, UniProt Q6B0I6); experiment: Binding affinity to N-terminal His-6-tagged human KDM4D catalytic domain (1 to 342 residues) assessed as dissociation constant by isothermal titration calorimetry analysis
T1 sequence (Q6B0I6 whole entry): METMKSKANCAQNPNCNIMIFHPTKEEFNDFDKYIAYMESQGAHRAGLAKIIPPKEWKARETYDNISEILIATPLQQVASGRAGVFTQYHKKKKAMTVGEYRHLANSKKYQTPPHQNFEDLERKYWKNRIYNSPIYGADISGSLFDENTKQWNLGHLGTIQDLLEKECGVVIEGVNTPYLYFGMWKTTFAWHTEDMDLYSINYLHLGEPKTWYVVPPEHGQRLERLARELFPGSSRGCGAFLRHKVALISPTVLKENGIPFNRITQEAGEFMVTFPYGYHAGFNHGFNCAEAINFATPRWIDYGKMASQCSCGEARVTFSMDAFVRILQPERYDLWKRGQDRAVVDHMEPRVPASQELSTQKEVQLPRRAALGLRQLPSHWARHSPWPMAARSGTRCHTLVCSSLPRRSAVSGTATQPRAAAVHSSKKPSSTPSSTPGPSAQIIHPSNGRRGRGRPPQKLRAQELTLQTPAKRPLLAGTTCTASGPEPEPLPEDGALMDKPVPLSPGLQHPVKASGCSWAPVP
Method in brief: (§1)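 Human KDM4D catalytic domain (residues 1–342) expressed with N-terminal His6-tag, purified by metal affinity chromatography; tag removed by TEV protease for affinity tests, then size-exclusion. Protein concentration measured by A280. ITC at 20 °C in 10 mM HEPES pH 7.5, 0.5 M NaCl, 5% glycerol, 1 mM TCEP. Ligands diluted from DMSO stocks to 0.4–1% final DMSO, with protein DMSO-matched. Ligand titrated into protein in the cell in 13 or 19 injections of 2–3 μL, 180 s spacing, 5 s filter. Two or three runs per ligand. Thermodynamic parameters obtained by baseline adjustment, peak integration, heat normalization per mole of ligand, and fitting.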

[2] = target: T2, Lysine-specific demethylase 4D (Homo sapiens) (UniProt Q6B0I6); experiment: Binding affinity to N-terminal His-6-tagged human KDM4D catalytic domain (1 to 342 residues) assessed as change in entropy by isothermal titration calorimetry analysis; method in brief: as §1
T2 sequence (whole entry): T1 sequence (Q6B0I6 whole entry)

[3] = target: T2, Lysine-specific demethylase 4D (Homo sapiens); experiment: Binding affinity to N-terminal His-6-tagged human KDM4D catalytic domain (1 to 342 residues) assessed as change in gibbs free energy by isothermal titration calorimetry analysis; method in brief: as §1
[4] = target: T2, Lysine-specific demethylase 4D (Homo sapiens); experiment: Binding affinity to N-terminal His-6-tagged human KDM4D catalytic domain (1 to 342 residues) assessed as change in enthalpy by isothermal titration calorimetry analysis; method in brief: as §1

**Q.** Which results are given for `O=C(NO)c1cc(-c2nnn[nH]2)ccn1`?
**A.** Kd [1]: 0.55 µM; -TdeltaS [2]: -13.7 kcal/mol; deltaG [3]: -8.4 kcal/mol; deltaH [4]: 5.3 kcal/mol

**Q.** Which results are given for `CS(=O)(=O)NCCNc1cc(C(=O)O)ccn1`?
**A.** Kd [1]: 35.5 µM; -TdeltaS [2]: -1.35 kcal/mol; deltaG [3]: -5.97 kcal/mol; deltaH [4]: -4.6 kcal/mol

**Q.** How did the Kd [1] turn out when `O=C(O)c1ccnc(NCCCO)c1` was run?
**A.** The Kd was 55.9 µM.

**Q.** What about the -TdeltaS [2] of the same compound?
**A.** Its -TdeltaS is -4.05 kcal/mol.

**Q.** What about the deltaG [3] of the same compound?
**A.** Its deltaG is -5.7 kcal/mol.

**Q.** And the deltaH [4]?
**A.** Its deltaH is -1.65 kcal/mol.

**Q.** For `NNC(=O)[C@H](NC(=O)CCCCc1ccccc1)c1nnn[nH]1`, which Kd [1] is on record?
**A.** Its Kd is 509 µM.

**Q.** What about the -TdeltaS [2] of the same compound?
**A.** The -TdeltaS was -12.9 kcal/mol.

**Q.** What about the deltaG [3] of the same compound?
**A.** Its deltaG is -4.42 kcal/mol.

**Q.** What about the deltaH [4] of the same compound?
**A.** The deltaH was 8.5 kcal/mol.
